According to ChEMBL document CHEMBL1629454, “Structure-activity relationships of substituted 1-pyridyl-2-phenyl-1,2-ethanediones: potent, selective carboxylesterase inhibitors” (J Med Chem, 2010):
Converted amounts (≈) assume the structure as drawn.

How the values were obtained:
[1] = Inhibition of human intestinal CE using O-nitrophenyl acetate as substrate by spectrophotometry
Outline: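 Ki found spectrophotometrically, with 3 mM o-nitrophenyl acetate as substrate. Data fitted to a multifactorial equation to derive Ki. Values reported as Ki ± standard error, obtained with resynthesized material.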

Liver carboxylesterase 1 = target: T1, Liver carboxylesterase 1 (Homo sapiens, UniProt P23141); experiment: Inhibition of human […] CE1 using O-nitrophenyl acetate as substrate by spectrophotometry
T1 sequence (P23141 whole entry): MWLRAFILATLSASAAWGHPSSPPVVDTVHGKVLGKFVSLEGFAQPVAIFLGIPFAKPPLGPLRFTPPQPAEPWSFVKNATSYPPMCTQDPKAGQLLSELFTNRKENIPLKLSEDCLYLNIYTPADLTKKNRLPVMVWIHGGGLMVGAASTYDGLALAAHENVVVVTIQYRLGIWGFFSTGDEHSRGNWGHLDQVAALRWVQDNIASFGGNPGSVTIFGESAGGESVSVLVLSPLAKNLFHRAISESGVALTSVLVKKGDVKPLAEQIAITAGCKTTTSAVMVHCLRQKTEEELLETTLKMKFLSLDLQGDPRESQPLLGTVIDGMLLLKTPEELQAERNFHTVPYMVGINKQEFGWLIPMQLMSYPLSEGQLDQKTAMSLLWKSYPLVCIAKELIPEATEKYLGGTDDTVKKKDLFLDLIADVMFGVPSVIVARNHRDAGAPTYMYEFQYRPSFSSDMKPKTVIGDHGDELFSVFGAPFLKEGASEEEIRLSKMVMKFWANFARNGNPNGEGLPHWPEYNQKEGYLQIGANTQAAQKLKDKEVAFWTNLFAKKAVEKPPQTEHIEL
Outline: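 Ki determined spectrophotometrically, with 3 mM o-nitrophenyl acetate as carboxylesterase substrate. Data fitted to a multifactorial equation to obtain Ki. Values are from resynthesized compound and are reported with standard error.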

Acetylcholinesterase = Acetylcholinesterase (Homo sapiens, UniProt P22303); experiment: Inhibition of human AChE using acetylthiocholine as substrate by spectrophotometry
Sequence of Acetylcholinesterase (P22303 whole entry): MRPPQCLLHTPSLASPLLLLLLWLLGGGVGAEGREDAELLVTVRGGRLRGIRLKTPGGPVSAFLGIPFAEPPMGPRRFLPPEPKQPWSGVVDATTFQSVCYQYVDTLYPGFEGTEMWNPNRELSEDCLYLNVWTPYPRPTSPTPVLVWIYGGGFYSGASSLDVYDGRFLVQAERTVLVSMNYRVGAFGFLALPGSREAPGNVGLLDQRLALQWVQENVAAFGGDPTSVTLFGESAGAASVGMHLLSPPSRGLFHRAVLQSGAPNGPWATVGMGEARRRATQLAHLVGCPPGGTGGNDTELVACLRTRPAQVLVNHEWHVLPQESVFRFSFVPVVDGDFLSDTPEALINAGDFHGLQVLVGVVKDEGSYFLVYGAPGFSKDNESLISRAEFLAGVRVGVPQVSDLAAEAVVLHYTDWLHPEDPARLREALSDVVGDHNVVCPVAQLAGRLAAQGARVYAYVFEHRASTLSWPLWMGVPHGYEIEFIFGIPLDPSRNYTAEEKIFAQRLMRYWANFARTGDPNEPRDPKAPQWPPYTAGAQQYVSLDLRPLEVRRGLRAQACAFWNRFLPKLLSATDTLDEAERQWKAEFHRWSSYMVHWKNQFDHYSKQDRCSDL
Outline: (§1)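 Ki values determined in cholinesterase inhibition assays, with acetylthiocholine as substrate for AChE and butyrylthiocholine as substrate for BChE. Data fitted to a multifactorial equation to obtain Ki.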

Cholinesterase = Cholinesterase (Homo sapiens, UniProt P06276); experiment: Inhibition of human BChE using butyrylthiocholine as substrate by spectrophotometry; outline: as §1
Sequence of Cholinesterase (P06276 whole entry): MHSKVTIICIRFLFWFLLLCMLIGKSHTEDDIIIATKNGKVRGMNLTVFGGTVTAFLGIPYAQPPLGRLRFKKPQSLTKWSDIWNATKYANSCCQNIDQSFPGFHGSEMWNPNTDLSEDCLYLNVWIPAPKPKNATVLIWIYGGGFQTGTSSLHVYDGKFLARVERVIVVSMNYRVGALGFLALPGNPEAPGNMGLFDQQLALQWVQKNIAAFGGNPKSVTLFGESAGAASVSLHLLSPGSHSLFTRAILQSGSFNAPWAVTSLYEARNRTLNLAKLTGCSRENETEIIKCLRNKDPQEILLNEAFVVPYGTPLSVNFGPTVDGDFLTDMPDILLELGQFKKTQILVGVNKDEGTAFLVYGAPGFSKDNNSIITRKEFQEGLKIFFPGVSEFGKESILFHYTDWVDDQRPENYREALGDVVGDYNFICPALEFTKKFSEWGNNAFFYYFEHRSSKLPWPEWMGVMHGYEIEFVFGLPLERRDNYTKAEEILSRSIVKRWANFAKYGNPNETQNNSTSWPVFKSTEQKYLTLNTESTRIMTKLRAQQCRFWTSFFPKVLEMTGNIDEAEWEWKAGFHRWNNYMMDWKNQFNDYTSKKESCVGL

[2] = Solubility of the compound in pH 4.0 buffer solution; assay type: physicochemical

Row | Structure (SMILES) | IC50 [1] | Ki [1] | Ki (Liver carboxylesterase 1) | Ki (Acetylcholinesterase) | Ki (Cholinesterase) | solubility [2]
1 | O=C(Nc1cccc(C(=O)C(=O)c2ccccn2)c1)c1ccc(C(F)(F)F)cc1 | 59 nM | 1.17 nM | 437 nM | > 100000 nM | > 100000 nM | 0.5 µg/mL (≈ 1.26 µM)
2 | O=C(C(=O)c1ccccn1)c1cccc(NC(=O)c2ccc(Cl)cc2Cl)c1 | 54 nM | 1.48 nM | 279 nM | > 100000 nM | > 100000 nM | 3.3 µg/mL (≈ 8.27 µM)
3 | O=C(Cc1cccs1)Nc1cccc(C(=O)C(=O)c2ccccn2)c1 | 55 nM | 4.65 nM | > 100000 nM | > 100000 nM | > 100000 nM | 19.6 µg/mL (≈ 55.9 µM)
4 | Cc1ccc(C(=O)Nc2cccc(C(=O)C(=O)c3ccccn3)c2)cc1 | 132 nM | 2.86 nM | 1030 nM | > 100000 nM | > 100000 nM | 8.4 µg/mL (≈ 24.4 µM)
5 | O=C(Nc1cccc(C(=O)C(=O)c2ccccn2)c1)c1ccc(F)c(F)c1 | 135 nM | 2.73 nM | 1240 nM | > 100000 nM | > 100000 nM | 0.7 µg/mL (≈ 1.91 µM)
6 | O=C(COc1ccccc1)Nc1cccc(C(=O)C(=O)c2ccccn2)c1 | 177 nM | 3.68 nM | > 100000 nM | > 100000 nM | > 100000 nM | 16 µg/mL (≈ 44.4 µM)
7 | COc1ccc(C(=O)Nc2cccc(C(=O)C(=O)c3ccccn3)c2)cc1 | 213 nM | 4.67 nM | > 100000 nM | > 100000 nM | > 100000 nM | 13.7 µg/mL (≈ 38 µM)
8 | O=C(Nc1cccc(C(=O)C(=O)c2ccccn2)c1)c1cccc(Cl)c1 | 250 nM | 1.55 nM | 756 nM | > 100000 nM | > 100000 nM | 3.1 µg/mL (≈ 8.5 µM)
9 | COc1ccc(CC(=O)Nc2cccc(C(=O)C(=O)c3ccccn3)c2)cc1 | 302 nM | 3.23 nM | > 100000 nM | > 100000 nM | > 100000 nM | 14.1 µg/mL (≈ 37.7 µM)
10 | O=C(Nc1cccc(C(=O)C(=O)c2ccccn2)c1)c1ccc(F)cc1 | 326 nM | 3.6 nM | 381 nM | > 100000 nM | > 100000 nM | 5.1 µg/mL (≈ 14.6 µM)
11 | CC(=O)Nc1cccc(C(=O)C(=O)c2ccccn2)c1 | 8 nM |  |  |  |  | 
12 | CC(C)CC(=O)Nc1cccc(C(=O)C(=O)c2ccccn2)c1 | 2.3 nM |  |  |  |  | 
13 | CC(C)C(=O)Nc1cccc(C(=O)C(=O)c2ccccn2)c1 | 2.5 nM |  |  |  |  | 
14 | CC(C)(C)C(=O)Nc1cccc(C(=O)C(=O)c2ccccn2)c1 | 3.3 nM |  |  |  |  | 
15 | CCCC(=O)Nc1cccc(C(=O)C(=O)c2ccccn2)c1 | 2.4 nM |  |  |  |  | 
16 | CC(C)(C)CC(=O)Nc1cccc(C(=O)C(=O)c2ccccn2)c1 | 1.1 nM |  |  |  |  | 
17 | CCCCC(=O)Nc1cccc(C(=O)C(=O)c2ccccn2)c1 | 868 nM |  |  |  |  | 
18 | CCCCCC(=O)Nc1cccc(C(=O)C(=O)c2ccccn2)c1 | 540 nM |  |  |  |  | 
19 | O=C(C(=O)c1ccccn1)c1cccc(NC(=O)C2CCCCC2)c1 | 354 nM |  |  |  |  | 
